Published values gathered from unrelated publications.
Compare with care: the assays were run in different laboratories.
Target: Inhibitor of nuclear factor kappa-B kinase subunit alpha (CHUK, Homo sapiens, UniProt O15111)
Sequence (O15111 1-745, as in one of the studies): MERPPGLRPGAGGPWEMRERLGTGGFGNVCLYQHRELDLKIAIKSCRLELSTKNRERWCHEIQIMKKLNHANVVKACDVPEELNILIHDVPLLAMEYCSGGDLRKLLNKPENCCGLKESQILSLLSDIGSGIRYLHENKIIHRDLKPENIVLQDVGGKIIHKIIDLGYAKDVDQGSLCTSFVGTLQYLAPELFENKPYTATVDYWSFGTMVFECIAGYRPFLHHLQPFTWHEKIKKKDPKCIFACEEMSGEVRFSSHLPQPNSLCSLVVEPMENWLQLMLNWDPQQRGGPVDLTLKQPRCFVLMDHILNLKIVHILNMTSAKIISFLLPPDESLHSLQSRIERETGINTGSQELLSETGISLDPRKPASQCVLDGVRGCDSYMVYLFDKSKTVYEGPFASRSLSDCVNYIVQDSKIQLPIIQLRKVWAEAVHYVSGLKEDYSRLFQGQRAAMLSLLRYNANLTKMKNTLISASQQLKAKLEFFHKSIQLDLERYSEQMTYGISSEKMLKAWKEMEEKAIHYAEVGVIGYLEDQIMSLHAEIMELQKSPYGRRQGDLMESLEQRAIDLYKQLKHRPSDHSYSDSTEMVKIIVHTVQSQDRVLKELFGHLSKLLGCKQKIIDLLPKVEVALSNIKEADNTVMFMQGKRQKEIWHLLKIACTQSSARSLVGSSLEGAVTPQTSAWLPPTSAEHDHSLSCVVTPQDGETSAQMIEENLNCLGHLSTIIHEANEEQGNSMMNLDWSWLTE

| Structure (SMILES) | assay | conditions | measurement | result |
| --- | --- | --- | --- | --- |
| C=CC(=O)N1CCC([C@@H]2CCNc3c(C(N)=O)c(-c4ccc(Oc5ccccc5)cc4)nn32)CC1 | enzyme activity, inhibitor | 1 µM | inhibition | 0% |
| COc1ccc2oc(-c3ccc4nc(N)oc4c3)c/c(=N\c3ccccc3NC(=O)CCN)c2c1 | binding | 1 µM | remaining binding | 94% |
| C=CC(=O)N1CCC[C@@H](n2nc(-c3ccc(Oc4ccccc4)cc3)c3c(N)ncnc32)C1 | enzyme activity, inhibitor | 1 µM | inhibition | 16% |
| CCCCC(=O)Nc1ccc(-c2ccc3ncn(CCC)c(=O)c3c2)cn1 | binding, competition with immobilised ligand | 0.5 µM | remaining binding | 100% |
| C[C@H]1CC[C@H](n2c3cnccc3c3cnc(Nc4ccc5c(n4)CCN(C(=O)CO)C5)nc32)CC1 | cell-free assay | 1 µM | remaining signal | 76% |
| N#Cc1ccc(NC(=O)Nc2ccccc2)cc1 | cell-free assay, competition with immobilised ligand | 25 µM | remaining binding | 85% |
| C#Cc1cnc(Nc2ccnc(CO)c2)nc1Nc1ccccc1S(C)(=O)=NC#N (centres unmarked) | cell-free assay | 1 µM | remaining signal | 100% |
| COc1ccc2[nH]c3c4[nH]c5ccc(OC)cc5c4c4c(c3c2c1)C(=O)NC4=O | binding | 1 µM | remaining binding | 89% |
